According to ChEMBL document CHEMBL1148530, “Discovery of new antitubercular oxazolyl thiosemicarbazones” (J Med Chem, 2006):
Converted amounts (≈) assume the structure as drawn. The source made the active and inactive calls. No cut-off for these calls is given here.

Tests used:
[1] = test system: Mycobacterium tuberculosis; experiment: Antimycobacterial activity against Mycobacterium tuberculosis H37Rv; type: functional
How it was run: (§1)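 MIC determined by agar dilution, following the NCCLS-recommended approach, in duplicate. Strains were M. tuberculosis H37Rv and a multidrug-resistant M. tuberculosis. Concentrations were tested up to 25 µg/mL.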

[2] = test system: Mycobacterium tuberculosis; experiment: Activity against Mycobacterium tuberculosis H37Rv infected in CD1 mouse assessed as decrease in bacterial load relative to control in spleen at 50 mg/kg, ip; type: functional; details: route intraperitoneal
How it was run: (§2)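 Female CD-1 mice, 6 weeks old, infected intravenously via the caudal vein with about 10⁷ viable M. tuberculosis ATCC 35801. Intraperitoneal treatment for 10 days after inoculation.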

Vero [3] = experiment: Cytotoxicity against Vero cell line; type: functional, cell-based; details: Chlorocebus sabaeus
[4] = test system: Mycobacterium tuberculosis; experiment: Activity against Mycobacterium tuberculosis H37Rv infected in CD1 mouse assessed as decrease in bacterial load relative to control in lung at 50 mg/kg, ip; type: functional; details: route intraperitoneal; how it was run: as §2
[5] = test system: Mycobacterium tuberculosis; experiment: Activity against Mycobacterium tuberculosis H37Rv infected in CD1 mouse assessed as decrease in bacterial load relative to control in spleen at 25 mg/kg, ip; type: functional; details: route intraperitoneal; how it was run: as §2
[6] = test system: Mycobacterium tuberculosis; experiment: Activity against Mycobacterium tuberculosis H37Rv infected in CD1 mouse assessed as decrease in bacterial load relative to control in lung at 25 mg/kg, ip; type: functional; details: route intraperitoneal; how it was run: as §2
Vero [7] = experiment: Selectivity index, IC50 for Vero cell line/ MIC for Mycobacterium tuberculosis H37Rv; type: functional
How it was run: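 Vero cells were exposed to compound at 62.5 µg/mL for 72 h. Viability was read by MTT conversion to formazan. Selectivity index is the Vero IC50 divided by the agar-dilution MIC against the listed strain.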

[8] = test system: Mycobacterium tuberculosis; experiment: Antimycobacterial activity against Mycobacterium tuberculosis H37Rv at 25 ug/ml; type: functional, organism-based; how it was run: as §1

CN(C)c1ccc(/C=N/N=C(\S)Nc2ncc(C3CCC3)o2)cc1
MIC [1]: 3.12 µg/mL (≈ 9.08 µM)

COc1c(N2CCNC(C)C2)c(F)cc2c(=O)c(C(=O)O)cn(C3CC3)c12 (stereo not drawn) [GATIFLOXACIN]
Log10 cfu [2]: 6.24
IC50 (Vero [3]): > 62.5 µg/mL
Log10 cfu [4]: 6.02
MIC [1]: 0.2 µg/mL (≈ 0.533 µM)

NNC(=O)c1ccncc1 [ISONIAZID]
IC50 (Vero [3]): > 62.5 µg/mL
Log10 cfu [5]: 4.11
MIC [1]: 0.05 µg/mL (≈ 0.365 µM)
Log10 cfu [6]: 5.12

O=[N+]([O-])c1cccc(/C=N/N=C(\S)Nc2ncc(C3CCC3)o2)c1
IC50 (Vero [3]): < 62.5 µg/mL
MIC [1]: 0.78 µg/mL (≈ 2.26 µM)

Oc1[nH]c2ccc(F)cc2c1/N=N/C(S)=N/c1ncc(C2CCC2)o1
MIC [1]: 12.5 µg/mL (≈ 34.8 µM)

S=C(NN=C(Cc1ccccc1)Cc1ccccc1)Nc1ncc(C2CCC2)o1
MIC [1]: 6.25 µg/mL (≈ 15.4 µM)

C/C(=N\N=C(/S)Nc1ncc(C2CCC2)o1)c1ccccc1
MIC [1]: 3.12 µg/mL (≈ 9.92 µM)

CC[C@@H](CO)NCCN[C@@H](CC)CO [ETHAMBUTOL]
IC50 (Vero [3]): > 62.5 µg/mL
MIC [1]: 1.56 µg/mL (≈ 7.64 µM)

C/C(=N\N=C(/S)Nc1ncc(C2CCC2)o1)c1ccccc1O
MIC [1]: 3.12 µg/mL (≈ 9.44 µM)

COc1cc(/C=N/N=C(\S)Nc2ncc(C3CCC3)o2)ccc1O
MIC [1]: 12.5 µg/mL (≈ 36.1 µM)

Oc1[nH]c2ccccc2c1/N=N/C(S)=N/c1ncc(C2CCC2)o1
MIC [1]: 25 µg/mL (≈ 73.2 µM)

O=[N+]([O-])c1ccccc1/C=N/N=C(\S)Nc1ncc(C2CCC2)o1
MIC [1]: 0.78 µg/mL (≈ 2.26 µM)

S=C(NN=C(c1ccccc1)c1ccccc1)Nc1ncc(C2CCC2)o1
Selectivity index (Vero [7]): >1250
IC50 (Vero [3]): > 62.5 µg/mL
MIC [1]: 0.1 µg/mL (≈ 0.266 µM)

Oc1ccccc1/C=N/N=C(\S)Nc1ncc(C2CCC2)o1
MIC [1]: 6.25 µg/mL (≈ 19.8 µM)

C/C(=N\N=C(/S)Nc1ncc(C2CCC2)o1)c1ccc(C)cc1
MIC [1]: 0.78 µg/mL (≈ 2.37 µM)

S=C(N/N=C/c1ccc(Cl)cc1)Nc1ncc(C2CCC2)o1
MIC [1]: 1.56 µg/mL (≈ 4.66 µM)

CO[C@H]1/C=C/O[C@@]2(C)Oc3c(C)c(O)c4c(O)c(c(/C=N/N5CCN(C)CC5)c(O)c4c3C2=O)NC(=O)/C(C)=C\C=C\[C@H](C)[C@H](O)[C@@H](C)[C@@H](O)[C@@H](C)[C@H](OC(C)=O)[C@@H]1C [RIFAMPIN]
IC50 (Vero [3]): > 62.5 µg/mL
MIC [1]: 0.1 µg/mL (≈ 0.122 µM)

COc1ccc(/C=N/N=C(\S)Nc2ncc(C3CCC3)o2)cc1
MIC [1]: 6.25 µg/mL (≈ 18.9 µM)

N/N=C(\S)Nc1ncc(C2CCC2)o1
Activity [8]: inactive

Cc1ccc(/C=N/N=C(\S)Nc2ncc(C3CCC3)o2)cc1
IC50 (Vero [3]): < 62.5 µg/mL
MIC [1]: 3.12 µg/mL (≈ 9.92 µM)

C/C(=N\N=C(/S)Nc1ncc(C2CCC2)o1)c1ccc([N+](=O)[O-])cc1
IC50 (Vero [3]): 62.5 µg/mL (≈ 174 µM)
MIC [1]: 0.2 µg/mL (≈ 0.556 µM)

C/C(=N\N=C(/S)Nc1ncc(C2CCC2)o1)c1ccc(N)cc1
IC50 (Vero [3]): 62.5 µg/mL (≈ 190 µM)
MIC [1]: 0.78 µg/mL (≈ 2.37 µM)

S=C(N/N=C(\c1ccccc1)c1ccc(Br)cc1)Nc1ncc(C2CCC2)o1
Log10 cfu [2]: 5.12
IC50 (Vero [3]): > 62.5 µg/mL
Log10 cfu [4]: 5.78
MIC [1]: 0.05 µg/mL (≈ 0.11 µM)

O=[N+]([O-])c1ccc(/C=N/N=C(\S)Nc2ncc(C3CCC3)o2)cc1
IC50 (Vero [3]): < 62.5 µg/mL
MIC [1]: 0.39 µg/mL (≈ 1.13 µM)

C/C(=N\N=C(/S)Nc1ncc(C2CCC2)o1)c1ccc(O)cc1
MIC [1]: 3.12 µg/mL (≈ 9.44 µM)
